The values that follow come from ChEMBL document CHEMBL3351631, “Towards the next generation of dual Bcl-2/Bcl-xL inhibitors” (Bioorg Med Chem Lett, 2014).

Each structure is given as a SMILES string. Values after ≈ are worked out from the molar mass of the structure shown. Some results are limits rather than exact numbers.

Data set [1] can be described thus: Dissociation constant, pKa of the compound. It counts as physicochemical.
The target in data set [2] is Apoptosis regulator Bcl-2 (Homo sapiens, UniProt P10415). Kind of data set: Inhibition of c-terminal 6xHis-tagged Bcl-2 (amino acids 1 to 204) (unknown origin) preincubated for 1 hr prior to substrate addition measured after 20 mins by fluorescence polarization assay.
For data set [3], the target named is Bcl-2-like protein 1 (Homo sapiens, UniProt Q07817). Kind of data set: Inhibition of c-terminal 6xHis-tagged Bcl-xL (amino acids 1 to 209) (unknown origin) preincubated for 1 hr prior to substrate addition measured after 20 mins by fluorescence polarization assay. The gist of the method: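 Bcl-xL (aa 1–209, C-terminal 6xHis) at 0.8 nM preincubated 1 h with serial antagonist dilutions, then 2 nM FITC-labelled Bim BH3 peptide tracer added; buffer 20 mM HEPES pH 7.5, 1 mM DTT, 0.005% Tween-20, 50 mM NaCl.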

Data set [4] has as its system RS4-11. Kind of data set: Induction of apoptosis in human RS4:11 cells overexpressing BCL-2 assessed as caspase 3/7 activation after 6 hrs by quantitative luminescence assay. As to conditions: RS4-11, 6 h. The data set is classed as functional, cell-based. In outline:
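RS4;11 cells seeded 10,000/well in RPMI with 10% FBS; after 16 h, compound added in duplicate for 6 h at 37 °C. Equal volume of Caspase-Glo 3/7 reagent added, 1 h, luminescence read. DMSO set minimum and ABT-263 maximum caspase activity. EC50 averaged from at least two experiments.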

A short description of data set [5]: Equilibrium solubility of the compound at pH 7.4. As to conditions: buffer. It counts as physicochemical.

Sequence of Apoptosis regulator Bcl-2 (P10415 whole entry, the tested form may be a part): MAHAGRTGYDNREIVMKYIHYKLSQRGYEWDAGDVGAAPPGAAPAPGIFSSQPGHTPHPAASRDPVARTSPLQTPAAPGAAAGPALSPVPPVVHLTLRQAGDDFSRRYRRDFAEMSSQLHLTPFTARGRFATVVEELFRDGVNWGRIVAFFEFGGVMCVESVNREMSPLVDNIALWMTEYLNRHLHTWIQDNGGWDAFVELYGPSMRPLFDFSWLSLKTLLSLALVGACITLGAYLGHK
Sequence of Bcl-2-like protein 1 (Q07817 whole entry, the tested form may be a part): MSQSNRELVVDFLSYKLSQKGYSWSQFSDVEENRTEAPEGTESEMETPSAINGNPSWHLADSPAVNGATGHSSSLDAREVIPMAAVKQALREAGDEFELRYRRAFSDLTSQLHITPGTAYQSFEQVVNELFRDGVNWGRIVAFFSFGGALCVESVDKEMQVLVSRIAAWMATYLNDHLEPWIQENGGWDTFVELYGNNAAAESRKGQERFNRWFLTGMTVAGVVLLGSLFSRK

As to `O=C(NS(=O)(=O)c1ccc(N[C@H](CCN2CCOCC2)CSc2ccccc2)c(S(=O)(=O)C(F)(F)F)c1)c1ccc(N2CCN(Cc3ccccc3-c3ccc(Cl)cc3)CC2)nn1`, the pKa in data set [1] came to 3.6. Besides, the IC50 in data set [2] was 270 nM; in data set [3] it was 378 nM. In data set [4], the EC50 came to 563 nM. In data set [5], this compound displayed a thermodynamic solubility of 38 µM (≈ 35.9 µg/mL).
For the compound `O=C(NS(=O)(=O)c1ccc(N[C@H](CCN2CCOCC2)CSc2ccccc2)c(S(=O)(=O)C(F)(F)F)c1)c1ccc(N2CCN(Cc3cccnc3-c3ccc(Cl)cc3)CC2)cc1`, the 50% inhibitory concentration (IC50) came out at 26 nM in data set [2] and 25 nM in data set [3]. In data set [4], the EC50 was 374 nM.
`O=C(NS(=O)(=O)c1ccc(N[C@H](CCN2CCOCC2)CSc2ccccc2)c(S(=O)(=O)C(F)(F)F)c1)c1cnc(N2CCN(Cc3ccccc3-c3ccc(Cl)cc3)CC2)nc1` registered a pKa in data set [1] of 3.5. Also, the results for the IC50 in data set [2] and in data set [3] were 18 nM and 39 nM, respectively. Besides, the EC50 in data set [4] was 177 nM. The thermodynamic solubility in data set [5] was determined as 3 µM (≈ 2.83 µg/mL).
Turning to `O=C(NS(=O)(=O)c1ccc(N[C@H](CCN2CCOCC2)CSc2ccccc2)c(S(=O)(=O)C(F)(F)F)c1)c1ccc(N2CCN(Cc3ccccc3-c3ccc(Cl)cc3)CC2)cc1`, the IC50 is 11 nM in data set [2] and 16 nM in data set [3]. The EC50 in data set [4] came out at 11 nM. The thermodynamic solubility in data set [5] was 14 µM (≈ 13.2 µg/mL).
On to `CN(C)C(=O)COc1cccc(-c2ccc(Cl)cc2)c1CN1CCN(c2ccc(C(=O)NS(=O)(=O)c3ccc(N[C@H](CCN4CCOCC4)CSc4ccccc4)c(S(=O)(=O)C(F)(F)F)c3)cc2)CC1`, for which the IC50 in data set [2] and in data set [3] was under 10 nM each time. Besides, the EC50 in data set [4] is 18 nM. Also, the solubility (thermodynamic) in data set [5] is under 1 µM.
With `O=C(NS(=O)(=O)c1ccc(N[C@H](CCN2CCOCC2)CSc2ccccc2)c(S(=O)(=O)C(F)(F)F)c1)c1ccc(N2CCN(Cc3cn[nH]c3-c3ccc(Cl)cc3)CC2)cc1`, the IC50 in data set [2] stood at 40 nM; in data set [3] it was 38 nM. In data set [4], the EC50 is over 10000 nM. Further, the solubility (thermodynamic) in data set [5] is under 1 µM.
With `O=C(NS(=O)(=O)c1ccc(N[C@H](CCN2CCOCC2)CSc2ccccc2)c(S(=O)(=O)C(F)(F)F)c1)c1ccc(N2CCC(CO)(Cc3ccccc3-c3ccc(Cl)cc3)CC2)cc1`, the figures for the IC50 in data set [2] and in data set [3] were 59 nM and under 10 nM, respectively. In addition, in data set [4], the concentration for a half-maximal effect (EC50) was 112 nM. In data set [5], the thermodynamic solubility is 6 µM (≈ 5.83 µg/mL).
For `O=C(NS(=O)(=O)c1ccc(N[C@H](CCN2CCOCC2)CSc2ccccc2)c(S(=O)(=O)C(F)(F)F)c1)c1ccc(N2CCN(Cc3ccccc3-c3ncc(Cl)cn3)CC2)cc1` the same measures were 21 nM, 21 nM, 3980 nM and under 1 µM.
In data set [1], `O=C(NS(=O)(=O)c1ccc(N[C@H](CCN2CCOCC2)CSc2ccccc2)c(S(=O)(=O)C(F)(F)F)c1)c1csc(N2CCN(Cc3ccccc3-c3ccc(Cl)cc3)CC2)n1` gave a pKa of 2.6. Also, the IC50 is 119 nM in data set [2] and 98 nM in data set [3]. Besides, the EC50 in data set [4] stood at 385 nM. For the same compound, the solubility (thermodynamic) in data set [5] was 2 µM (≈ 1.9 µg/mL).
With `O=C(NS(=O)(=O)c1ccc(N[C@H](CCN2CCOCC2)CSc2ccccc2)c(S(=O)(=O)C(F)(F)F)c1)c1ccc(N2CCC(Oc3ccccc3-c3ccc(Cl)cc3)CC2)cc1`, the IC50 in data set [2] came out at 250 nM; in data set [3], 38 nM. Moreover, the EC50 in data set [4] was over 921 nM. The thermodynamic solubility in data set [5] is 35 µM (≈ 33 µg/mL).
Consider `CC1(C)CCC(c2ccc(Cl)cc2)=C(CN2CCN(c3ccc(C(=O)NS(=O)(=O)c4ccc(N[C@H](CCN5CCOCC5)CSc5ccccc5)c(S(=O)(=O)C(F)(F)F)c4)cc3)CC2)C1` [NAVITOCLAX], for which, in data set [4], the 50% effective concentration (EC50) came out at 14 nM.
`O=C(NS(=O)(=O)c1ccc(N[C@H](CCN2CCOCC2)CSc2ccccc2)c(S(=O)(=O)C(F)(F)F)c1)c1ccc(N2CCC([S@@+]([O-])c3ccccc3-c3ccc(Cl)cc3)CC2)cc1`: the IC50 came out at 19 nM in data set [2] and 11 nM in data set [3]. For the same compound, in data set [4], the half-maximal effective concentration (EC50) came out at 90 nM. For the same compound, the thermodynamic solubility in data set [5] worked out at 26 µM (≈ 25.4 µg/mL).
Regarding `N#CC1(Cc2ccccc2-c2ccc(Cl)cc2)CCN(c2ccc(C(=O)NS(=O)(=O)c3ccc(N[C@H](CCN4CCOCC4)CSc4ccccc4)c(S(=O)(=O)C(F)(F)F)c3)cc2)CC1`, the IC50 in data set [2] and in data set [3] was under 10 nM each time. Besides, the EC50 in data set [4] came to 504 nM. The same compound yielded a solubility (thermodynamic) in data set [5] of 2 µM (≈ 1.93 µg/mL).
For the compound `CN(C)CCOc1ccc(-c2ccc(Cl)cc2)c(CN2CCN(c3ccc(C(=O)NS(=O)(=O)c4ccc(N[C@H](CCN5CCOCC5)CSc5ccccc5)c(S(=O)(=O)C(F)(F)F)c4)cc3)CC2)c1`, the IC50 in data set [2] and in data set [3] was under 10 nM throughout. In data set [4], the half-maximal effective concentration (EC50) came to 23 nM. Also, the solubility (thermodynamic) in data set [5] is under 1 µM.
Turning to `O=C(NS(=O)(=O)c1ccc(N[C@H](CCN2CCOCC2)CSc2ccccc2)c(S(=O)(=O)C(F)(F)F)c1)c1ccc(N2CC3(CN(Cc4ccccc4-c4ccc(Cl)cc4)C3)C2)cc1`, the results for the concentration for half-maximal inhibition (IC50) in data set [2] and in data set [3] were over 468 nM and 77 nM, respectively. In addition, in data set [4], the EC50 was determined as 610 nM. Besides, in data set [5], the thermodynamic solubility was under 1 µM.
As for `O=C(NS(=O)(=O)c1ccc(N[C@H](CCN2CCOCC2)CSc2ccccc2)c(S(=O)(=O)C(F)(F)F)c1)c1ccc(P2(=O)CCN(Cc3ccccc3-c3ccc(Cl)cc3)CC2)cc1`, the IC50 in data set [2] was over 1100 nM; in data set [3] it was 308 nM. In addition, the EC50 in data set [4] is over 1100 nM. The solubility (thermodynamic) in data set [5] was found to be 4 µM (≈ 3.9 µg/mL).
Turning to `CCOC(=O)C1(Cc2ccccc2-c2ccc(Cl)cc2)CCN(c2ccc(C(=O)NS(=O)(=O)c3ccc(N[C@H](CCN4CCOCC4)CSc4ccccc4)c(S(=O)(=O)C(F)(F)F)c3)cc2)CC1`, the IC50 in data set [2] was determined as 17 nM; in data set [3] it was 30 nM. The EC50 in data set [4] came to 1790 nM. The compound also had a thermodynamic solubility in data set [5] of under 1.5 µM.
For `O=C(NS(=O)(=O)c1ccc(N[C@H](CCN2CCOCC2)CSc2ccccc2)c(S(=O)(=O)C(F)(F)F)c1)c1ccc(N2CCC(Sc3ccccc3-c3ccc(Cl)cc3)CC2)cc1` the same measures were 61 nM, 31 nM, over 516 nM and 27 µM (≈ 25.9 µg/mL).
For `CN(C)C(=O)COc1ccc(-c2ccc(Cl)cc2)c(CN2CCN(c3ccc(C(=O)NS(=O)(=O)c4ccc(N[C@H](CCN5CCOCC5)CSc5ccccc5)c(S(=O)(=O)C(F)(F)F)c4)cc3)CC2)c1`, the 50% inhibitory concentration (IC50) in data set [2] and in data set [3] was under 10 nM each time. The EC50 in data set [4] is 51 nM. Also, the solubility (thermodynamic) in data set [5] is 2 µM (≈ 2.09 µg/mL).
For `O=C(NS(=O)(=O)c1ccc(N[C@H](CCN2CCOCC2)CSc2ccccc2)c(S(=O)(=O)C(F)(F)F)c1)c1ccc(N2CCC(S(=O)(=O)c3ccccc3-c3ccc(Cl)cc3)CC2)cc1`, the IC50 came to 87 nM in data set [2] and 21 nM in data set [3]. Moreover, the 50% effective concentration (EC50) in data set [4] was over 1100 nM. The compound further returned a solubility (thermodynamic) in data set [5] of 27 µM (≈ 26.8 µg/mL).
Consider `CN(C)CCOc1cccc(-c2ccc(Cl)cc2)c1CN1CCN(c2ccc(C(=O)NS(=O)(=O)c3ccc(N[C@H](CCN4CCOCC4)CSc4ccccc4)c(S(=O)(=O)C(F)(F)F)c3)cc2)CC1`, for which, in data set [2], the IC50 was under 10 nM. Moreover, the EC50 in data set [4] was determined as 4 nM. Moreover, in data set [5], the solubility (thermodynamic) is under 1 µM.
As for `O=C(NS(=O)(=O)c1ccc(N[C@H](CCN2CCOCC2)CSc2ccccc2)c(S(=O)(=O)C(F)(F)F)c1)c1ccc(N2CCC([S@+]([O-])c3ccccc3-c3ccc(Cl)cc3)CC2)cc1`, the IC50 is 545 nM in data set [2] and 54 nM in data set [3]. In data set [4], the EC50 was over 1100 nM. In data set [5], the thermodynamic solubility worked out at 12 µM (≈ 11.7 µg/mL).
For `O=C(NS(=O)(=O)c1ccc(N[C@H](CCN2CCOCC2)CSc2ccccc2)c(S(=O)(=O)C(F)(F)F)c1)c1ccc(N2CCP(=O)(Cc3ccccc3-c3ccc(Cl)cc3)CC2)cc1` the same measures were 54 nM, 18 nM, over 1100 nM and 21 µM (≈ 20.5 µg/mL).
As for `O=C(NS(=O)(=O)c1ccc(N[C@H](CCN2CCOCC2)CSc2ccccc2)c(S(=O)(=O)C(F)(F)F)c1)c1ccc(N2CCN(Cc3ccncc3-c3ccc(Cl)cc3)CC2)cc1`, the 50% inhibitory concentration (IC50) in data set [2] is under 10 nM; in data set [3], 15 nM. Moreover, in data set [4], the EC50 came to 201 nM.
On to `NCC1(Cc2ccccc2-c2ccc(Cl)cc2)CCN(c2ccc(C(=O)NS(=O)(=O)c3ccc(N[C@H](CCN4CCOCC4)CSc4ccccc4)c(S(=O)(=O)C(F)(F)F)c3)cc2)CC1`, for which the IC50 in data set [2] and in data set [3] was under 10 nM throughout. Further, the EC50 in data set [4] worked out at 395 nM. Besides, the thermodynamic solubility in data set [5] was under 1 µM.
Regarding `N=C(NS(=O)(=O)c1ccc(N[C@H](CCN2CCOCC2)CSc2ccccc2)c(S(=O)(=O)C(F)(F)F)c1)c1ccc(N2CCN(Cc3ccccc3-c3ccc(Cl)cc3)CC2)cc1`, the IC50 was 19 nM in data set [2] and 63 nM in data set [3]. Also, the EC50 in data set [4] is over 3190 nM. The same compound yielded a thermodynamic solubility in data set [5] of under 1 µM.
`Cn1ncc(CN2CCN(c3ccc(C(=O)NS(=O)(=O)c4ccc(N[C@H](CCN5CCOCC5)CSc5ccccc5)c(S(=O)(=O)C(F)(F)F)c4)cc3)CC2)c1-c1ccc(Cl)cc1`: the IC50 in data set [2] and in data set [3] was under 10 nM throughout. In addition, the EC50 in data set [4] worked out at 420 nM. Besides, the solubility (thermodynamic) in data set [5] is under 1 µM.
Turning to `O=C(NS(=O)(=O)c1ccc(N[C@H](CCN2CCOCC2)CSc2ccccc2)c(S(=O)(=O)C(F)(F)F)c1)c1ccc(N2CCC(C(=O)c3ccccc3-c3ccc(Cl)cc3)CC2)cc1`, the values for the IC50 in data set [2] and in data set [3] were 65 nM and under 10 nM, respectively. Besides, the EC50 in data set [4] was over 1100 nM.
